Laboratory results published in paper PMC13201524 (Journal of structural biology, 2025).
Changes are numbered by the printed parent chain. Names and notes keep the numbering of the source. “Also recorded” adds a separate entry of the source. Where two headings read alike, the source gives them in different places. Blank lines part the entries; values can stand above or below the molecule they belong to.

Assays:
hScn = conditions: read-out: binding affinity; ref Goetz et al., 2002; Hohlbaum et al., 2018; cited from earlier work
mScn = target: T1, mScn (Mus musculus, UniProt P11672); experiment: 1H-15N Trosy HSQC NMR screening and titration on mScn; type: binding; conditions: FDA-approved drugs library and Vanderbilt discovery library; peak shifts of mScn
T1 sequence (P11672 with tags, fused parts or gaps): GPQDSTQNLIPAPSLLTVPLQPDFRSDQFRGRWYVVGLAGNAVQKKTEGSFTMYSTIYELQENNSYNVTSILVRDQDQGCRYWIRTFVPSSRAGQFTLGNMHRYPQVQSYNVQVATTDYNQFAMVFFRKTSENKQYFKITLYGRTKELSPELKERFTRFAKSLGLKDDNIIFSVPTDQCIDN
How it was run: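 15N-labelled mScn was expressed in E. coli BL21(DE3) as a 6His-GB1 fusion, and the GB1 tag was cleaved with HRV3C. Screening used pools of 12 compounds (1 μl each of 10 mM DMSO stock) with 20 μM mScn in 100 mM sodium phosphate pH 6.0, 5 vol% D2O and 2 vol% DMSO. Hits were re-tested singly, then titrated with 50 μM mScn (5 vol% DMSO) at protein:ligand ratios from 1:0 to 1:10.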

[1] = ref Gleiter and Mörike, 2002; Buter et al., 1999; cited from earlier work
[2] = ref Gleiter and Mörike, 2002; Buter et al., 1999; cited from earlier work; remark: listed apart in the source
[3] = Isothermal titration calorimetry; type: binding
How it was run: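 Monomeric hScn C87S (and mutants) was expressed in E. coli on M9 medium and purified by Ni-NTA and size exclusion. The protein sat in the cell and the test compound in the syringe, both in matched 100 mM sodium phosphate pH 6.0 with 2% DMSO. Runs were at 25°C and 750 rpm: a 0.4 μL first injection, then at least 19 injections of 2 μL spaced 150 s. A ligand-into-buffer reference titration was run.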

Molecule: O=C(N[C@H]1COC(=O)[C@@H](NC(=O)c2cccc(O)c2O)COC(=O)[C@@H](NC(=O)c2cccc(O)c2O)COC1=O)c1cccc(O)c1O [enterobactin]
Kd (hScn): 0.41 ± 0.11 nM

Molecule: CCOc1nc2cccc(C(=O)O)c2n1Cc1ccc(-c2ccccc2-c2nnn[nH]2)cc1 [candesartan]
NMR screening / titration result in words (mScn): tightest binding; also recorded: medium to low affinity
maximal plasma concentration [1]: around 0.227 μM
plasma protein binding [2]: exceeding 99%

B2: T54R: hScn_C87S point mutant, best performing gain of binding mutant (protein, UniProt P80188 21-198, looked up, variant C87S T54R)
Neutrophil …: QDSTSDLIPAPPLSKVPLQQNFQDNQFQGKWYVVGLAGNAILREDKDPQKMYARIYELKEDKSYNVTSVLFRKKKCDYWIRTFVPGSQPGEFTLGNIKSYPGLTSYLVRVVSTNYNQHAMVFFKKVSQNREYFKITLYGRTKELTSELKENFIRFSKSLGLPENHIVFPVPIDQCIDG
Kd ([3]; read-out: ITC KD1, first binding event, value in nM): 115 nM
Kd ([3]; read-out: ITC- KD2, second binding event): 3500 nM

Other lines, results leading:

NMR screening / titration result in words (mScn): identified hits
Molecule: CCOc1nc2cccc(C(=O)O)c2n1Cc1ccc(-c2ccccc2-c2nc(=O)o[nH]2)cc1 [azilsartan]

NMR screening / titration result in words (mScn): identified hits
Molecule: CCCCC(=O)N(Cc1ccc(-c2ccccc2-c2nnn[nH]2)cc1)[C@H](C(=O)O)C(C)C [valsartan]

increase of KD (decrease in binding affinity) compared to wild type ([3]; ITC, candesartan): fivefold
B1: Y138A: hScn_C87S point mutant, best performing loss of binding mutant (protein, UniProt P80188 21-198, looked up, variant C87S Y138A)
Neutrophil …: B2 Neutrophil … with R54T, Y138A
